Source: PubChem (several laboratories)
Hits are enriched below; roughly 3.8% of the tested compounds scored in any of these assays.
HCV NS3 hel inh: inhibitors of Hepatitis C virus NS3 helicase; NS3 helicase DNA unwinding, Cy5 molecular beacon fluorescence; inhibition, % at 10.9 µM; hit rate 0.56% among 290,000; AID 1800;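 active = inhibition above the mean of all tested compounds plus 3 SD, set per campaign, cut at about 35% in these data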
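Measured by: Cy5 fluorescence, 0 and 60 min reads / Assay system: NS3 helicase fragment of HCV / Control set: low DMSO, high thioflavine S at 110 µM / Times: 1 h reaction at 25 °C, ATP-initiated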
HSF1 inhib: HSF1 inhibition | AID 2098 | activity change, negative = inhibition, % at 7.5 µM (by protocol) | hit rate 0.77% among 300,000 | NIH3T3-HGL HSE-luciferase, MG132-induced, luminescence 8 h; active compounds read low;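 active = more than half of replicate wells show activity change below -50%, luminescence cut by over half; inconclusive = some wells, but at most half, below -50%; inactive = no replicate well below -50%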;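 note: luciferase reports HSF-1 transcriptional activity via heat shock element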
Lipid droplet: modulators of hepatic lipid droplet formation | AID 1656 | AML12 mouse hepatocytes, oleate lipid droplets, BODIPY imaging | hit rate 0.4% among 240,000 | inhibition, % at 6.5 µM;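 active = lipid droplet intensity inhibited by at least 50%, with more than 500 cells counted; inconclusive = wells with under 300 cells, treated as cytotoxic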
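Material – mouse AML12 hepatocyte cell line, fixed after treatment · Compound dosing – one dose, 6.5 µM compound · Times – compound with oleate, overnight · Measured by – Image-based BODIPY and DAPI two-channel analysis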
HSF-1 act: increases HSF-1 driven luciferase reporter signal; NIH3T3-HGL HSF-1 luciferase reporter, MG132, 8 h; 100% = twice DMSO control signal; activation, % at 9 µM; hit rate 1.7% among 300,000; AID 504408;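 active = mean replicate activation of at least 50% with a set share of replicates each reaching 50%; inconclusive = only one of those two conditions met; inactive = mean below 50% and too few replicates reaching it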
HSP90 refold inh: HSP90 refolding inhibition in rabbit reticulocyte lysate; luciferase refolding luminescence, 3 h; inhibition, % at 5.6 µM; hit rate 0.91% among 290,000;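 active = inhibition above the screen-wide mean plus 3 SD, computed separately per campaign, cut at about 16% in these data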;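 note: inhibitors lower the luminescence because luciferase stays unfolded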
A number is an active result; – = inactive; ? = inconclusive; · = no result shown.

SMILES	HCV NS3 hel inh	HSF1 inhib	Lipid droplet	HSF-1 act	HSP90 refold inh
CC(=O)c1cccc(NC(=S)N2CCN(S(=O)(=O)c3ccccc3)CC2)c1	–	–	–	–	–
Cc1ccc(CN=C(Nc2ccccc2)NC2CCCCC2)cc1	–	–	–	–	–
Cc1ccccc1CS(=O)(=O)c1nnc([C@H](CC(C)C)NC(=O)OC(C)(C)C)o1	–	–	·	107	–
CS(=O)c1nc(-c2ccc(Br)cc2)cc(-c2ccccc2)c1C#N (stereo not drawn)	–	–	–	56	–
C(=N\Nc1nc2ccccc2s1)/c1ccco1	–	–	·	65.5	–
CN=c1scc(-c2ccc(Br)cc2)n1C	–	–	–	–	–
O=C(CSc1n[nH]c(=O)[nH]c1=O)N1CCCCCC1	–	–	–	–	–
CCOc1ccc(C(=O)N(Cc2ccc(OC)cc2)Cc2cc3cc(OC)ccc3[nH]c2=O)cc1	–	–	–	64.8	–
Brc1cnc2nc(SC/C=C/c3ccccc3)[nH]c2c1	–	–	–	62	–
CNc1ncc(C(=O)c2ccccc2)s1	–	–	·	57.5	–
O=C(/C=C/c1ccccc1)c1cc(Br)ccc(=O)c1O	–	–	·	91	–
Nc1nc(-c2ccccc2)nc2sc3c(c12)CCCC3	–	–	–	85	–
COc1ccc(-c2cn(CCc3c[nH]c4ccccc34)nn2)cc1	–	–	·	–	–
C=CCOc1cccc(C2C(C(=O)c3ccco3)=C(O)C(=O)N2Cc2ccncc2)c1 (stereo not drawn)	–	–	–	–	–
O=C(Nc1ccc2ccccc2n1)c1ccc(Cl)cc1	–	–	·	60	–
COc1cc(/C=C2\C(=O)N(c3ccc(NC(C)=O)cc3)N=C2c2ccccc2)ccc1O	–	–	–	–	16
Cn1c(SCC(=O)NNC(=O)Cc2ccccc2)nc2ccccc2c1=O	–	–	–	–	–
CCC(=O)N1c2ccc(S(=O)(=O)N3CCN(c4ccc([N+](=O)[O-])cc4)CC3)cc2CC1C (stereo not drawn)	–	–	–	–	–
COc1ccc(N=Nc2ccc(O)c3ncccc23)cc1	–	–	–	–	–
COc1ccc(NS(=O)(=O)c2ccc(OCC(=O)N3CCOCC3)cc2)cc1Cl	–	–	–	–	–
CCOc1cc(/C=C2\NC(=S)N(c3c(C)n(C)n(-c4ccccc4)c3=O)C2=O)ccc1O	–	–	–	–	–
CC(C)C(=O)N1CCC(n2nccc2NC(=O)CCOc2ccccc2)CC1	–	–	–	54	–
COC(=O)/C(=C\Nc1ccccc1N)c1ncc(C(F)(F)F)cc1Cl	–	–	–	137.8	–
O=C(C1CCCN1S(=O)(=O)c1cccc2nsnc12)N1CCCCC1 (stereo not drawn)	–	–	–	–	–
CCOC(=O)C1=C(C)NC(=S)NC1c1ccsc1 (stereo not drawn)	–	-66.6	–	–	–
SMILES	HCV NS3 hel inh	HSF1 inhib	Lipid droplet	HSF-1 act	HSP90 refold inh
O=C(NC1CCCCC1)C1CCCN1S(=O)(=O)c1cccc2nsnc12 (stereo not drawn)	–	–	·	54	–
CC(Sc1nc2ccccc2c(=O)n1CCc1ccc(S(N)(=O)=O)cc1)C(=O)NC(N)=O (stereo not drawn)	–	–	–	–	–
O=[N+]([O-])c1cc(-c2ncccn2)c([N+](=O)[O-])s1	–	–	–	97	–
CCOC(=O)Cc1nnc(Nc2cccc(C)c2)c2ccccc12	–	–	–	80	–
O=C(NNS(=O)(=O)c1ccc(F)cc1)c1cc(Cl)ccc1O	–	–	–	–	–
Cc1ccccc1N=Nc1ccc(O)c2ncccc12	–	–	–	89	–
O=C(COC(=O)c1ccco1)NCc1ccco1	–	–	·	–	–
CC(C)(C)C(=O)CSc1ncnc2c1cnn2-c1ccccc1	–	–	–	–	–
O=[N+]([O-])c1ccc(O)c2ncccc12	–	-55	–	–	–
Cc1ccc(CNC(=O)Cn2ccc3ccccc3c2=O)o1	–	–	–	64.3	–
OCCCn1c(-c2ccccc2)csc1=Nc1ccccc1	–	–	–	–	–
NC(=O)c1cc(Cc2ccccc2)sc1NC(=O)c1ccco1	–	–	–	134.4	–
CC(=O)c1cccc(NC(=O)c2ccc([N+](=O)[O-])o2)c1	·	–	·	55	·
O=[N+]([O-])c1ccc(-c2nc(C(Cl)Cl)c3ccccc3n2)cc1	–	–	–	115	–
O=C(NCC1CCCO1)c1ccc(-c2ccccc2Cl)o1 (stereo not drawn)	·	–	·	59	·
COc1ccc(CN2C(=O)C(Cc3ccccc3)Nc3ncnc(N4CCc5ccccc5C4)c32)cc1 (stereo not drawn)	·	–	·	71.4	·
COc1cc2ncnc(NCc3cccc(Cl)c3)c2cc1OC	–	–	51	–	–
CCN1CCN(c2cc(C)c3cc(NC(=O)CCC(=O)Nc4ccc(OC)c(OC)c4)ccc3n2)CC1	–	–	–	–	–
Cc1cccc(-c2cccc(NC(=O)C3CCCN(C(=O)c4csc(C)n4)C3)c2)c1 (stereo not drawn)	–	–	–	60	–
CCOc1cc(C2C3=C(CC(C)(C)CC3=O)N(C)C3=C2C(=O)CC(C)(C)C3)ccc1O	–	–	–	–	–
COc1cccc(/C=N/Nc2nnc(C)n2N)c1O	–	–	–	67.5	–
Cc1ccsc1/C=N/N1CCN(Cc2ccccc2)CC1	–	–	–	–	–
O=C(N/N=C/c1cccc(F)c1)c1cc(-c2ccco2)nc2ccccc12	40	–	·	–	–
C=Cc1ccc2c(c1)N(C)C(=C)S2	–	–	–	–	–
CN1CCN(C=Nc2nc3ccccc3nc2N2CCCC2)CC1	–	–	–	–	–
SMILES	HCV NS3 hel inh	HSF1 inhib	Lipid droplet	HSF-1 act	HSP90 refold inh
CSc1ncccc1C(=O)OCC(=O)c1ccccc1	–	–	–	–	–
O=S(=O)(Nc1nc2ccccc2nc1Cl)c1ccc(Cl)cc1	–	–	–	–	–
Cc1cc(/C=C(\C#N)C(=O)Nc2ccccc2F)c(C)[nH]1	–	–	–	60	–
COP(=O)(OC)c1nc(-c2cccc3ccccc23)oc1NCc1ccccc1	–	–	–	87	–
COc1cc(NC(=O)c2cc(-c3ccc4c(c3)OCO4)on2)cc(OC)c1OC	–	–	–	–	–
CC1CCN(C(=O)c2ccc(-c3ccccc3Cl)o2)CC1	·	–	·	56	·
COc1ccc(NS(=O)(=O)c2cccc(C(=O)N3CCCC3)c2)cc1	·	–	·	–	·
NC(=O)C1CCN(C(=O)NC2CC(=O)N(c3ccc4c(c3)OCCO4)C2)CC1 (stereo not drawn)	·	–	·	–	·
Cc1cc(=O)n2[nH]c(=O)c(N=Nc3ccccc3)c2[nH]1	–	-64	·	–	–
O=C(C#Cc1ccccc1)Nc1ccccc1F	–	–	–	106	–
COc1ccc2[nH]c(C(=O)Nc3ccc4c(c3)OCO4)cc2c1	–	–	–	–	–
Cc1nnc(SCC(=O)NC2CCCC2)n1C(C)C	–	–	–	–	–
